The values below come from ChEMBL document CHEMBL4190249, “Antiproliferative and apoptotic activities of sequence-specific histone acetyltransferase inhibitors” (Eur J Med Chem, 2017).

pIC50: −log10 of the molar value. Active and inactive are the calls of the source. The rule behind the calls is not given here.

Test [1] relates to A549. Briefly: Antiproliferative activity against human A549 cells at 0.1 to 10 uM after 96 hrs by WST8 assay. Type of test: functional, cell-based. In a few lines:
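Cells seeded at 5×10^3 per well and grown 24 h at 37°C, 5% CO2. A549 medium was DMEM with 10% FBS and 2 mM L-glutamine. SW620 medium had 10% FBS and 1% penicillin/streptomycin. Medium was then replaced with conjugate at 0.1, 1, 5 or 10 μM for 96 h. WST-8 reagent was added and absorbance read at 450 nm. Results are mean ± SD.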
Background: Formazan colour is commonly taken as a measure of viable cells.

For test [2], the system named is A549. Briefly: Anticlonogenic activity against human A549 cells after 10 days. Type of test: functional, cell-based. Particulars: A549, 240 h.
In test [3] the test system is NCI-H460. Briefly: Anticlonogenic activity against human NCI-H460 cells after 10 days. Type of test: functional, cell-based. Particulars: NCI-H460, 240 h.
The subject of test [4] is NCI-H157. Briefly: Anticlonogenic activity against human NCI-H157 cells after 10 days. Format: functional, cell-based. Particulars: NCI-H157, 240 h.
Test [5] has as its system dsDNA. Briefly: Binding affinity to 5'-ACTTATCCACTATAGA-3'/3'-TGAATAGGTGATATCT-5' dsDNA (unknown origin) assessed as change in melting temperature at 2.5 uM by spectrophotometric method. Type of test: nucleic-acid assay.
The subject of test [6] is dsDNA. Briefly: Binding affinity to 5'-ACTTATTCCATATAGA-3'/3'-TGAATAAGGTATATCT-5' dsDNA (unknown origin) assessed as change in melting temperature at 2.5 uM by spectrophotometric method. Type of test: nucleic-acid assay.
The target of test [7] is Histone acetyltransferase p300 (Homo sapiens, UniProt Q09472). Briefly: Inhibition of p300 (unknown origin) using H3 peptide and acetyl-coA as substrate by fluorometric assay. In a few lines: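 Fluorometric HAT kit assay with recombinant p300 core domain as enzyme and acetyl-CoA plus H3 histone peptide as substrates. Effectors were tested at 1 and 5 μM. HeLa nuclear extract served as positive control, and 0.5% DMSO was set as 100% activity.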
Chain of Histone acetyltransferase p300 (Q09472 whole entry, the tested form may be a part): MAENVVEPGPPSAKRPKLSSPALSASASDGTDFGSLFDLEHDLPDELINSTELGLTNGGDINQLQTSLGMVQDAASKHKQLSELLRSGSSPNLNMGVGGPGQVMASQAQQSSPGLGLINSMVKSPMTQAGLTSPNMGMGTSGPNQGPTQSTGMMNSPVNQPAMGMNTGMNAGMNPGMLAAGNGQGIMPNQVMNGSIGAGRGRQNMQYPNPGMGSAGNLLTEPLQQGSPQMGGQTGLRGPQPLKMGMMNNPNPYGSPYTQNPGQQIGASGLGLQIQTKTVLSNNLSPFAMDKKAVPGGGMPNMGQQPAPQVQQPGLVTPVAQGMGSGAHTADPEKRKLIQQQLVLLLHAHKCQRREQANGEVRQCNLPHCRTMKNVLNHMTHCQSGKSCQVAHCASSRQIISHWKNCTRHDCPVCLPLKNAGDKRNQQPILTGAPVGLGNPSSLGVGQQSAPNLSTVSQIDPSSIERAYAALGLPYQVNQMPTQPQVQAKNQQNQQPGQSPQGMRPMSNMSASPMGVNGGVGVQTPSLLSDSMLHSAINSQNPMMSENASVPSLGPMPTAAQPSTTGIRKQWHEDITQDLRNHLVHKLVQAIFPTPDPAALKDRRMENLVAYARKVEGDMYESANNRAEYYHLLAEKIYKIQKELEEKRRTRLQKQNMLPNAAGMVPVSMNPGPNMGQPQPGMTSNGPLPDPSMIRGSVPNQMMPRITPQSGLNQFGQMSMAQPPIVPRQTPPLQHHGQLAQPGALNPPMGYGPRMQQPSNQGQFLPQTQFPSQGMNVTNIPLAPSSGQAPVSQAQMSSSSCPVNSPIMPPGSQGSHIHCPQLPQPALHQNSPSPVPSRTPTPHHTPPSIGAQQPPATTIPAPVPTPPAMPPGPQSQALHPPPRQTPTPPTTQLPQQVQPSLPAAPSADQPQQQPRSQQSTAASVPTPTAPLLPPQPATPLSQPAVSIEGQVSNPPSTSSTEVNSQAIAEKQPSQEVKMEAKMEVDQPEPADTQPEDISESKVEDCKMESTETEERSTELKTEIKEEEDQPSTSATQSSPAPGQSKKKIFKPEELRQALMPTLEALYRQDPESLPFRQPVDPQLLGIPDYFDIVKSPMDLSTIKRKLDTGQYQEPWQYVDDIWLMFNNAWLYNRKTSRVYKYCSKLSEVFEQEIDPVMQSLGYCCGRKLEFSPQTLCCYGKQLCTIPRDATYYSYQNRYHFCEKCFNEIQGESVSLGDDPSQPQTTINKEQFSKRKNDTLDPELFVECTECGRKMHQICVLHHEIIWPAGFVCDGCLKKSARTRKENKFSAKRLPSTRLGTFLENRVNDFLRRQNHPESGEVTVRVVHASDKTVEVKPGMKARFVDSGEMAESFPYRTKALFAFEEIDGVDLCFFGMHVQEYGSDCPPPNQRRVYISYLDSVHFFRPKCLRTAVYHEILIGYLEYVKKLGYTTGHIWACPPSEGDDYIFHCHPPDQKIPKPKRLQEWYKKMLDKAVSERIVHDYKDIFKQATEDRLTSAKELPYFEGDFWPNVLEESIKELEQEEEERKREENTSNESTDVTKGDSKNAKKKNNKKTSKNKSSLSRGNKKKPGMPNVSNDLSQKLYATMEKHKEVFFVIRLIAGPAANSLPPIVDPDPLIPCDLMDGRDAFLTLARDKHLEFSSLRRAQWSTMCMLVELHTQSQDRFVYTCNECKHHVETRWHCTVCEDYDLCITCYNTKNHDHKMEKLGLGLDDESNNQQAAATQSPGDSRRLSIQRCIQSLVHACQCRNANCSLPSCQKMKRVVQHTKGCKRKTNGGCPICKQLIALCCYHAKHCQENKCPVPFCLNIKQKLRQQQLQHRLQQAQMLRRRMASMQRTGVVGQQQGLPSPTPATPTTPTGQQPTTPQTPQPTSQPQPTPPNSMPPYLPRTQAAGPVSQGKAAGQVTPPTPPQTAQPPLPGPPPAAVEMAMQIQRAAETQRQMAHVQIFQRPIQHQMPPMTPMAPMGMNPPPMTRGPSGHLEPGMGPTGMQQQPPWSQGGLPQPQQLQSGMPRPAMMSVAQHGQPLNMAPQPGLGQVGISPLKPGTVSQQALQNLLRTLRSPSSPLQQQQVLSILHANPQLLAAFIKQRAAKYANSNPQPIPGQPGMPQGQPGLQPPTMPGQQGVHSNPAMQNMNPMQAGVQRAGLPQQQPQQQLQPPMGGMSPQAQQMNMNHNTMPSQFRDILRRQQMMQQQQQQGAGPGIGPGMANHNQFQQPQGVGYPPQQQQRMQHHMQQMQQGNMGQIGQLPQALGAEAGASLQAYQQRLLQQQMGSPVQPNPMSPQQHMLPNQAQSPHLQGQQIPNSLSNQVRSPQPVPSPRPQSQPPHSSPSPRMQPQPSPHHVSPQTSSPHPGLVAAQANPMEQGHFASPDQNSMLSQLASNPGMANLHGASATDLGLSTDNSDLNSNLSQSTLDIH

Broadly, the pIC50 is the negative decadic logarithm of the IC50, by convention in mol/L. A high value points to a small IC50. For the compound `CC1=NN(c2ccc(C(=O)O)cc2)C(=O)/C1=C/c1ccc(-c2cc(C)c(C)cc2[N+](=O)[O-])o1`, the result in test [1] was inactive. Further, the pIC50 in test [2] was 5.00; in test [3], 5.20; in test [4] it was 5.22.
As usually defined, the ΔTm is the change in melting temperature against a reference sample. With `CC1=NN(c2ccc(C(=O)NCCOCCOCC(=O)NCCOCCOCC(=O)Nc3cc(C(=O)Nc4cn(C)c(C(=O)Nc5cn(C)c(C(=O)Nc6cc(C(=O)NCCCC(=O)Nc7cc(C(=O)Nc8cc(C(=O)Nc9cc(C(=O)Nc%10cc(C(=O)NCCCN(C)C)n(C)c%10)n(C)c9)n(C)c8)n(C)c7)n(C)c6)n5)n4)n(C)c3)cc2)C(=O)/C1=C/c1ccc(-c2cc(C)c(C)cc2[N+](=O)[O-])o1`, the ΔTm in test [5] stood at 12.2 °C; in test [6], 18.4 °C. Moreover, the outcome in test [1] was Active. For the same compound, the pIC50 in test [7] is 5.38 to 5.41.
Take `CCCCCCCCCCCCCCOc1cc(OCCCCCC(=O)NCCC(=O)Nc2cc(C(=O)Nc3cn(C)c(C(=O)Nc4cn(C)c(C(=O)Nc5cc(C(=O)NCCCC(=O)Nc6cc(C(=O)Nc7cc(C(=O)Nc8cc(C(=O)Nc9cc(C(=O)NCCCN(C)C)n(C)c9)n(C)c8)n(C)c7)n(C)c6)n(C)c5)n4)n3)n(C)c2)cc(O)c1C(=O)O`: the inhibition result in test [7] is “Dose-dependent effect”.
On the same count and under the same terms, in the case of `CCCCCCCCCCCCCCCc1cccc(O)c1C(=O)O` it was “Dose-dependent effect”.
